11 molecules from ChEMBL document CHEMBL1287649, “Synthesis and anti-tubercular and antimicrobial activities of some 2r,4c-diaryl-3-azabicyclo[3.3.1]nonan-9-one N-isonicotinoylhydrazone derivatives” (2010) can be followed below.

The MIC is the lowest concentration found to suppress growth.

In brackets after ≈: the same amount, converted by molar mass. Activity calls are given as the source filed them. The rule behind the calls is not given here.

Experiment [1] relates to Bacillus subtilis. The experiment is described as follows: Antibacterial activity against Bacillus subtilis NCIM 2439 after 24 hrs by twofold serial dilution method. It is filed as functional. As to conditions: NCIM 2439, 24 h. In outline: (§1)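 Two-fold serial dilution in nutrient broth; compounds from 1 mg mL^-1 DMSO stocks, 0.2 mL into 1.8 mL seeded broth, then six serial dilutions. Inoculum from 24-h nutrient agar cultures grown at 37 ± 1 °C, final 10⁵ cfu mL^-1, pH 7.4 ± 0.2. Incubated at 37 ± 1 °C. MIC read visually after 24 h. Seeded-broth and solvent controls included.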

Experiment [2] has as its system Klebsiella pneumoniae. The experiment is described as follows: Antibacterial activity against Klebsiella pneumoniae after 24 hrs by twofold serial dilution method. The format is functional. In outline:
as §1

In experiment [3] the test system is Escherichia coli. The experiment is described as follows: Antibacterial activity against Escherichia coli NCIM 2345 after 24 hrs by twofold serial dilution method. To be noted: NCIM 2345, 24 h. It is filed as functional. In outline:
as §1

A further experiment has as its system Staphylococcus aureus. The experiment is described as follows: Antibacterial activity against Staphylococcus aureus NCIM 2492 after 24 hrs by twofold serial dilution method. The format is functional. To be noted: NCIM 2492, 24 h. In outline: as §1
Experiment [4] concerns Pseudomonas aeruginosa. The experiment is described as follows: Antibacterial activity against Pseudomonas aeruginosa NCIM 2035 after 24 hrs by twofold serial dilution method. It is filed as functional. To be noted: NCIM 2035, 24 h. In outline: as §1
Experiment [5] deals with Mycobacterium tuberculosis. The experiment is described as follows: Antitubercular activity against Mycobacterium tuberculosis H37Rv ATCC 27294 assessed as reduction of relative light unit at 1 ug/ml after 72 hrs by luciferase reporter phage assay relative to control. The format is functional, H37Rv ATTC 27294. Also on record: scale not given: the % may be the effect or the level left. In outline: (§2)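 Luciferase reporter phage assay. Luminescence (RLU) integrated for 10 s on a luminometer, in duplicate per sample and averaged. Percent RLU reduction calculated against untreated control. Run repeated if the control mean RLU was below 1000.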
A general note: In a reporter assay the amount or activity of a reporter protein is the signal.

Experiment [6] concerns Mycobacterium tuberculosis. Description: Antitubercular activity against Mycobacterium tuberculosis H37Rv ATCC 27294 assessed as reduction of relative light unit at 2 ug/ml after 72 hrs by luciferase reporter phage assay relative to control. The format is functional, H37Rv ATTC 27294. Also on record: scale not given: the % may be the effect or the level left. Summed up:
as §2

In experiment [7] the test system is Candida albicans. Description: Antifungal activity against Candida albicans-6 NCIM C27 after 72 to 96 hrs by twofold serial dilution method. The format is functional. In outline: (§3)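 Two-fold serial dilution in Sabouraud dextrose broth; compounds from 1 mg mL^-1 DMSO stocks, 0.2 mL into 1.8 mL seeded broth, then six serial dilutions. Spores from 24-h to 7-day Sabouraud agar slants, final 1.1–1.5 × 10² cfu mL^-1, pH 7.4 ± 0.2. Incubated at 28 ± 1 °C. MIC read visually after 72–96 h. Seeded-broth and solvent controls included.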

Experiment [8] deals with Candida albicans. Description: Antifungal activity against Candida albicans NCIM C27 after 72 to 96 hrs by twofold serial dilution method. The format is functional. In outline: as §3
The test system of a further experiment is Aspergillus niger. The experiment is described as follows: Antifungal activity against Aspergillus niger NCIM 590 after 72 to 96 hrs by twofold serial dilution method. The format is functional. Summed up: as §3
Experiment [9] has as its system Candida albicans. The experiment is described as follows: Antifungal activity against Candida albicans-51 NCIM C27 after 72 to 96 hrs by twofold serial dilution method. The format is functional. Summed up: as §3
Experiment [10] relates to Aspergillus flavus. Description: Antifungal activity against Aspergillus flavus NCIM 539 after 72 to 96 hrs by twofold serial dilution method. It is filed as functional. In outline: as §3
Experiment [11] deals with Bacillus subtilis. The experiment is described as follows: Antibacterial activity against Bacillus subtilis NCIM 2439 at 200 ug/ml after 24 hrs by twofold serial dilution method. It is filed as functional, organism-based.
In experiment [12] the test system is Klebsiella pneumoniae. Description: Antibacterial activity against Klebsiella pneumoniae at 200 ug/ml after 24 hrs by twofold serial dilution method. It is filed as functional, organism-based.
Experiment [13] concerns Escherichia coli. The experiment is described as follows: Antibacterial activity against Escherichia coli NCIM 2345 at 200 ug/ml after 24 hrs by twofold serial dilution method. The format is functional, organism-based.
In experiment [14] the test system is Candida albicans. Description: Antifungal activity against Candida albicans-6 NCIM C27 at 200 ug/ml after 72 to 96 hrs by twofold serial dilution method. The format is functional, organism-based.
The subject of experiment [15] is Candida albicans. The experiment is described as follows: Antifungal activity against Candida albicans NCIM C27 at 200 ug/ml after 72 to 96 hrs by twofold serial dilution method. It is filed as functional, organism-based.
Experiment [16] has as its system Aspergillus flavus. The experiment is described as follows: Antifungal activity against Aspergillus flavus NCIM 539 at 200 ug/ml after 72 to 96 hrs by twofold serial dilution method. The format is functional, organism-based.
Experiment [17] concerns Pseudomonas aeruginosa. Description: Antibacterial activity against Pseudomonas aeruginosa NCIM 2035 at 200 ug/ml after 24 hrs by twofold serial dilution method. It is filed as functional, organism-based.

Regarding `CN[C@@H]1[C@H](O[C@H]2[C@H](O[C@H]3[C@H](O)[C@@H](O)[C@H](N=C(N)N)[C@@H](O)[C@@H]3N=C(N)N)O[C@@H](C)[C@]2(O)C=O)O[C@@H](CO)[C@H](O)[C@H]1O` [STREPTOMYCIN], the MIC in the experiment on Bacillus subtilis [1] was found to be 12.5 µg/mL (≈ 21.5 µM); with Klebsiella pneumoniae [2], 50 µg/mL (≈ 86 µM); against Escherichia coli [3] it was 12.5 µg/mL (≈ 21.5 µM); against Staphylococcus aureus, 50 µg/mL (≈ 86 µM); with Pseudomonas aeruginosa [4], 25 µg/mL (≈ 43 µM).
Consider `O=C(N/N=C1\C2CCCC1[C@H](c1cccc(Cl)c1)N[C@@H]2c1cccc(Cl)c1)c1ccncc1`, for which the values for the Activity in [5] and in [6] were 75.42% and 85.34%, respectively. Further, the MIC with Bacillus subtilis [1] is 100 µg/mL (≈ 209 µM); with Klebsiella pneumoniae [2] it was 50 µg/mL (≈ 104 µM); in the experiment on Escherichia coli [3] it was 50 µg/mL (≈ 104 µM); against Staphylococcus aureus it was 100 µg/mL (≈ 209 µM); in the experiment on Pseudomonas aeruginosa [4], 100 µg/mL (≈ 209 µM); in the experiment on Candida albicans [7], 50 µg/mL (≈ 104 µM). Besides, the MIC amounted to 200 µg/mL (≈ 417 µM) against Candida albicans [8], 100 µg/mL (≈ 209 µM) in the experiment with Aspergillus niger, 200 µg/mL (≈ 417 µM) against Candida albicans [9] and 200 µg/mL (≈ 417 µM) with Aspergillus flavus [10].
Regarding `C[C@@H]1[C@H](O)[C@@H](C)/C=C/C=C/C=C/C=C/C=C/C=C/C=C/[C@H](O[C@@H]2O[C@H](C)[C@@H](O)[C@H](N)[C@@H]2O)C[C@@H]2O[C@](O)(C[C@@H](O)C[C@@H](O)[C@H](O)CC[C@@H](O)C[C@@H](O)CC(=O)O[C@H]1C)C[C@H](O)[C@H]2C(=O)O` [AMPHOTERICIN B], the MIC worked out at 25 µg/mL (≈ 27.1 µM) in the experiment with Candida albicans [7]; 25 µg/mL (≈ 27.1 µM) with Candida albicans [8]; 50 µg/mL (≈ 54.1 µM) with Aspergillus niger; 25 µg/mL (≈ 27.1 µM) in the experiment with Candida albicans [9]; 50 µg/mL (≈ 54.1 µM) in the experiment with Aspergillus flavus [10].
`O=C(N/N=C1\C2CCCC1[C@H](c1ccccc1)N[C@@H]2c1ccccc1)c1ccncc1`: the Activity in experiment [5] is recorded as 77.76%; in [6] it was 87.9%. Besides, the result in the experiment on Bacillus subtilis [11], in the experiment on Klebsiella pneumoniae [12], in the experiment with Escherichia coli [13], in the experiment with Candida albicans [14], in the experiment on Candida albicans [15] and with Aspergillus flavus [16] was inactive. The MIC in the experiment with Staphylococcus aureus was found to be 100 µg/mL (≈ 244 µM); in the experiment with Pseudomonas aeruginosa [4] it was 200 µg/mL (≈ 487 µM); with Aspergillus niger it was 200 µg/mL (≈ 487 µM); against Candida albicans [9], 100 µg/mL (≈ 244 µM).
`O=C(N/N=C1\C2CCCC1[C@H](c1ccc(Cl)cc1)N[C@@H]2c1ccc(Cl)cc1)c1ccncc1`: the Activity in experiment [5] is on record as 75.61%; in experiment [6], 85.22%. The MIC against Bacillus subtilis [1] stood at 100 µg/mL (≈ 209 µM); in the experiment with Klebsiella pneumoniae [2], 100 µg/mL (≈ 209 µM); against Escherichia coli [3], 50 µg/mL (≈ 104 µM); against Staphylococcus aureus, 50 µg/mL (≈ 104 µM); against Pseudomonas aeruginosa [4], 100 µg/mL (≈ 209 µM); against Candida albicans [7] it was 100 µg/mL (≈ 209 µM). Moreover, the MIC against Candida albicans [8] stood at 100 µg/mL (≈ 209 µM); against Aspergillus niger, 100 µg/mL (≈ 209 µM); in the experiment on Candida albicans [9], 50 µg/mL (≈ 104 µM); against Aspergillus flavus [10], 200 µg/mL (≈ 417 µM). The outcome in the experiment on Pseudomonas aeruginosa [17] was inactive.
`O=C(N/N=C1\C2CCCC1[C@H](c1ccc(F)cc1)N[C@@H]2c1ccc(F)cc1)c1ccncc1`: the Activity in experiment [5] is 76.63%; in experiment [6], 86.12%. In addition, the MIC is 50 µg/mL (≈ 112 µM) in the experiment on Bacillus subtilis [1]; 100 µg/mL (≈ 224 µM) against Escherichia coli [3]; 50 µg/mL (≈ 112 µM) against Staphylococcus aureus; 100 µg/mL (≈ 224 µM) in the experiment on Pseudomonas aeruginosa [4]; 50 µg/mL (≈ 112 µM) against Candida albicans [7]; 50 µg/mL (≈ 112 µM) against Candida albicans [8]. The MIC stood at 100 µg/mL (≈ 224 µM) against Aspergillus niger, 50 µg/mL (≈ 112 µM) in the experiment with Candida albicans [9] and 100 µg/mL (≈ 224 µM) against Aspergillus flavus [10]. Further, in the experiment with Klebsiella pneumoniae [12], the result was inactive.
As to `NNC(=O)c1ccncc1` [ISONIAZID], the Activity in [5] and in [6] was 98.42% in each case.
Take `Cc1ccc([C@H]2N[C@@H](c3ccc(C)cc3)C3CCCC2/C3=N\NC(=O)c2ccncc2)cc1`: the values for the Activity in [5] and in [6] were 72.03% and 82.04%, respectively. The MIC was 200 µg/mL (≈ 456 µM) against Bacillus subtilis [1]; 200 µg/mL (≈ 456 µM) with Staphylococcus aureus; 100 µg/mL (≈ 228 µM) against Pseudomonas aeruginosa [4]; 200 µg/mL (≈ 456 µM) against Candida albicans [7]; 100 µg/mL (≈ 228 µM) against Candida albicans [8]; 100 µg/mL (≈ 228 µM) against Aspergillus niger. Also, 100 µg/mL (≈ 228 µM) was the least that counted as inhibitory against Candida albicans [9] (MIC). For the same molecule, the result with Klebsiella pneumoniae [12], in the experiment with Escherichia coli [13] and in the experiment on Aspergillus flavus [16] was inactive.
As for `CC1(C)S[C@@H]2[C@H](NC(=O)Cc3ccccc3)C(=O)N2[C@H]1C(=O)O` [PENICILLIN G], the MIC in the experiment on Bacillus subtilis [1] is 25 µg/mL (≈ 74.8 µM); against Klebsiella pneumoniae [2], 12.5 µg/mL (≈ 37.4 µM); against Escherichia coli [3], 50 µg/mL (≈ 150 µM); with Staphylococcus aureus, 12.5 µg/mL (≈ 37.4 µM); against Pseudomonas aeruginosa [4], 50 µg/mL (≈ 150 µM).
Turning to `COc1ccc([C@H]2N[C@@H](c3ccc(OC)cc3)C3CCCC2/C3=N\NC(=O)c2ccncc2)cc1`, the Activity in experiment [5] stood at 73.07%; in [6], 83.02%. Further, the MIC was 200 µg/mL (≈ 425 µM) against Bacillus subtilis [1]; 200 µg/mL (≈ 425 µM) in the experiment on Klebsiella pneumoniae [2]; 100 µg/mL (≈ 213 µM) against Escherichia coli [3]; 100 µg/mL (≈ 213 µM) against Staphylococcus aureus; 100 µg/mL (≈ 213 µM) against Candida albicans [7]; 200 µg/mL (≈ 425 µM) in the experiment with Candida albicans [8]. In addition, the MIC against Aspergillus niger came out at 200 µg/mL (≈ 425 µM); in the experiment with Candida albicans [9] it was 100 µg/mL (≈ 213 µM); with Aspergillus flavus [10], 200 µg/mL (≈ 425 µM).
`COc1cccc([C@H]2N[C@@H](c3cccc(OC)c3)C3CCCC2/C3=N\NC(=O)c2ccncc2)c1`: the results for the Activity in experiment [5] and in [6] were 77.18% and 87.06%, respectively. Besides, the MIC amounted to 50 µg/mL (≈ 106 µM) with Bacillus subtilis [1]; 100 µg/mL (≈ 213 µM) against Klebsiella pneumoniae [2]; 200 µg/mL (≈ 425 µM) in the experiment with Escherichia coli [3]; 200 µg/mL (≈ 425 µM) with Staphylococcus aureus; 200 µg/mL (≈ 425 µM) against Pseudomonas aeruginosa [4]; 200 µg/mL (≈ 425 µM) in the experiment with Candida albicans [7]. For the same molecule, the MIC in the experiment with Candida albicans [8] amounted to 100 µg/mL (≈ 213 µM); against Aspergillus niger, 100 µg/mL (≈ 213 µM); with Candida albicans [9], 200 µg/mL (≈ 425 µM); against Aspergillus flavus [10], 100 µg/mL (≈ 213 µM).
